The values that follow come from PubChem BioAssay.

Experiment [1] in a line: hit retest on RPL19A-GFP reporter strain – cell-based, S. cerevisiae, flow cytometry, cherry picks, mother/daughter gates, confirmation (AID 2270;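 active means GFP response below 50% of the DMSO control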). The settings on record: 3 h, at 10 µM, stronger effect = lower value, 100 = same GFP as DMSO wells. In general terms: In flow cytometry, cells or beads pass a laser one at a time.
A short description of experiment [2]: yeast TOR pathway reporter LAP4-GFP change – cell-based, cherry picks, flow cytometry, mother/daughter gates, confirmation (AID 2271;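 active means GFP response above 150% of the DMSO control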;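 further: ratio of sample to DMSO plate mean so 100% equals DMSO level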). The settings on record: S. cerevisiae LAP4-GFP strain, 3 h, at 10 µM, stronger effect = higher value, 100 means same as DMSO control. Put shortly: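 Measured by: GFP by flow cytometry. Test system: GFP-fusion yeast strain. Input: yeast cells seeded at OD600 of 0.2. Timing: 30 °C, 3 h compound incubation, rotating. Buffer or medium: synthetic complete medium for yeast. Benchmarks: DMSO-only negative wells, rapamycin 400 ng/mL positive wells. Compound: 10 µM single dose.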

Experiment [3] in a line: TOR pathway reporter MEP2-GFP, retest of hits – S. cerevisiae, flow cytometry GFP, cherry picks, confirmation (AID 2272;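 active means GFP response above 150% of the DMSO control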;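 further: ratio of well signal to plate DMSO mean so 100% equals DMSO level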). Particulars: S. cerevisiae MEP2-GFP strain, 3 h, at 10 µM, stronger effect = higher value.
Experiment [4] can be described thus: yeast AGP1-GFP fluorescence change, single-dose – cell-based, flow cytometry, S. cerevisiae, cherry picks, confirmation (AID 2273).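 Further: median GFP channel fluorescence over the whole cell population gate.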 The settings on record: S. cerevisiae AGP1-GFP strain, 3 h, at 10 µM.
The nature of experiment [5]: TOR pathway CIT2 reporter hit retest – S. cerevisiae, GFP fusion, cherry picks, mother/daughter gates, confirmation (AID 2274). Particulars: S. cerevisiae CIT2-GFP strain, flow cytometry, 3 h, at 10 µM, stronger effect = higher value.
Where [6] appears, read: measured here: daughter cell gate.
The mark [7] stands for this setting: measured here: mother cell gate.
Setting [8] is: measured here: daughter cell gate response.
[9] abbreviates: measured here: mother cell gate response.

Calls of active or inactive are those of the source.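 How the source made its calls, unless noted: active means GFP response above 150% of the DMSO level; inconclusive means fewer than 70 events counted for a yeast strain; inactive means the rest.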

In the case of `O=C(c1ccccc1[N+](=O)[O-])n1cnc2ccccc21`, the GFP response vs DMSO in experiment [1] was 100% (inactive); in experiment [1] (setting [6]) it was 101%; in experiment [1] (setting [7]), 100%; in experiment [3], 94.4% (inactive). Further, the GFP response relative to DMSO was 96.1% (inactive) in experiment [2], 98.2% in experiment [2] (setting [8]) and 96.2% in experiment [2] (setting [9]). The GFP response, % of DMSO in experiment [4] is 87.1% (inactive); in experiment [5], 117% (inactive); in experiment [5] (setting [6]), 110%; in experiment [5] (setting [7]) it was 119%.

For `COc1cccc(-c2nnc(NC(=O)c3ccc(S(=O)(=O)N4CC(C)OC(C)C4)cc3)o2)c1` (stereo unspecified), the GFP response vs DMSO in experiment [1] was 103% (inactive); in experiment [1] (setting [6]), 103%; in experiment [1] (setting [7]), 102%; in experiment [3], 109% (inactive). In addition, the GFP response relative to DMSO was 95.7% (inactive) in experiment [2], 94.2% in experiment [2] (setting [8]) and 96.2% in experiment [2] (setting [9]). In addition, the GFP response, % of DMSO in experiment [4] is 100% (inactive); in experiment [5] it was 100% (inactive); in experiment [5] (setting [6]), 97.4%; in experiment [5] (setting [7]), 99.3%.

As to `CCN(Cc1ccccc1)S(=O)(=O)c1ccc(C(=O)Nc2nnc(C3CC3)o2)cc1`, the GFP response vs DMSO in experiment [1] was 98% (inactive); in experiment [1] (setting [6]), 97%; in experiment [1] (setting [7]), 98.6%; in experiment [3], 99.5% (inactive). The GFP response relative to DMSO in experiment [2] is 106% (inactive); in experiment [2] (setting [8]), 105%; in experiment [2] (setting [9]), 104%. Further, the GFP response, % of DMSO in experiment [4] is 96.9% (inactive); in experiment [5] it was 99.3% (inactive); in experiment [5] (setting [6]), 100%; in experiment [5] (setting [7]), 96.8%.

For the compound `O=C(N/N=C/c1c(Cl)cccc1Cl)c1cccc(F)c1`, the GFP response vs DMSO is 95.6% (inactive) in experiment [1], 95.3% in experiment [1] (setting [6]), 94% in experiment [1] (setting [7]) and 103% (inactive) in experiment [3]. The figures for the GFP response relative to DMSO in experiment [2], in experiment [2] (setting [8]) and in experiment [2] (setting [9]) were 92.9% (inactive), 94.4% and 93.4%, respectively. The GFP response, % of DMSO in experiment [4] was 97.5% (inactive); in experiment [5], 97.2% (inactive); in experiment [5] (setting [6]), 99.3%; in experiment [5] (setting [7]), 97.1%.

As to `COc1ccc(C(=O)/C=C2/C(=O)Nc3ccccc32)cc1`, the GFP response vs DMSO was 86.7% (inactive) in experiment [1], 88.1% in experiment [1] (setting [6]), 82.7% in experiment [1] (setting [7]) and 96.2% (inactive) in experiment [3]. Moreover, the GFP response relative to DMSO in experiment [2] is 133% (inactive); in experiment [2] (setting [8]), 122%; in experiment [2] (setting [9]), 139%. Besides, the GFP response, % of DMSO in experiment [4] is 95.4% (inactive); in experiment [5], 98.3% (inactive); in experiment [5] (setting [6]) it was 97.2%; in experiment [5] (setting [7]), 91.4%.

In the case of `O=C(NCC(c1ccc(F)cc1)N1CCOCC1)c1cc(F)c(F)c(F)c1F` (stereo unspecified), the GFP response vs DMSO in experiment [1] was 100% (inactive); in experiment [1] (setting [6]) it was 99.6%; in experiment [1] (setting [7]), 101%; in experiment [3], 101% (inactive). The results for the GFP response relative to DMSO in experiment [2], in experiment [2] (setting [8]) and in experiment [2] (setting [9]) were 102% (inactive), 102% and 102%, respectively. The GFP response, % of DMSO is 102% (inactive) in experiment [4], 102% (inactive) in experiment [5], 101% in experiment [5] (setting [6]) and 101% in experiment [5] (setting [7]).

In the case of `CCOC(=O)/C(=C\c1cn(C)c2ccccc12)[N+](=O)[O-]`, the GFP response vs DMSO in experiment [1] was 98.2% (inactive); in experiment [1] (setting [6]), 93.4%; in experiment [1] (setting [7]), 93.6%; in experiment [3], 111% (inactive). Moreover, the GFP response relative to DMSO in experiment [2] is 204% (active); in experiment [2] (setting [8]), 163%; in experiment [2] (setting [9]), 202%. For the same compound, the GFP response, % of DMSO in experiment [4] is 84.2% (inactive); in experiment [5] it was 86.9% (inactive); in experiment [5] (setting [6]), 88.1%; in experiment [5] (setting [7]), 76%.

As to `COc1ccc(C(=O)NC(=S)Nc2ccc(CN3CCOCC3)cc2)cc1`, the GFP response vs DMSO in experiment [1] was 101% (inactive); in experiment [1] (setting [6]), 98.8%; in experiment [1] (setting [7]), 99.9%; in experiment [3], 99% (inactive). For the same compound, the GFP response relative to DMSO in experiment [2] was 99.5% (inactive); in experiment [2] (setting [8]), 99.1%; in experiment [2] (setting [9]) it was 99.4%. Moreover, the GFP response, % of DMSO in experiment [4] is 101% (inactive); in experiment [5], 98.8% (inactive); in experiment [5] (setting [6]) it was 99.2%; in experiment [5] (setting [7]) it was 98.1%.

With `C=CCn1c(C)c(/C=C/c2cc[n+](C)cc2)c2ccccc21`, the GFP response vs DMSO was 99.6% (inactive) in experiment [1], 99.8% in experiment [1] (setting [6]), 98.1% in experiment [1] (setting [7]) and 147% (inactive) in experiment [3]. The GFP response relative to DMSO in experiment [2] is 133% (inactive); in experiment [2] (setting [8]), 136%; in experiment [2] (setting [9]), 129%. For the same compound, the GFP response, % of DMSO was 101% (inactive) in experiment [4], 141% (inactive) in experiment [5], 142% in experiment [5] (setting [6]) and 139% in experiment [5] (setting [7]).

`Clc1ccc(-n2cccc2)cn1`: the GFP response vs DMSO in experiment [1] is 101% (inactive); in experiment [1] (setting [6]), 99.2%; in experiment [1] (setting [7]), 102%; in experiment [3] it was 100% (inactive). In addition, the GFP response relative to DMSO in experiment [2] was 93.8% (inactive); in experiment [2] (setting [8]), 95.6%; in experiment [2] (setting [9]) it was 95.2%. Also, the GFP response, % of DMSO is 96.3% (inactive) in experiment [4], 99.1% (inactive) in experiment [5], 98.1% in experiment [5] (setting [6]) and 101% in experiment [5] (setting [7]).

For the compound `O=S(=O)(/N=C(/Nc1ccc(F)cc1F)c1ccc(Cl)cc1)c1ccccc1`, the GFP response vs DMSO in experiment [1] was 101% (inactive); in experiment [1] (setting [6]), 101%; in experiment [1] (setting [7]) it was 103%; in experiment [3] it was 102% (inactive). The values for the GFP response relative to DMSO in experiment [2], in experiment [2] (setting [8]) and in experiment [2] (setting [9]) were 96.5% (inactive), 96.5% and 96.5%, respectively. Also, the GFP response, % of DMSO is 96.9% (inactive) in experiment [4], 96.4% (inactive) in experiment [5], 98.3% in experiment [5] (setting [6]) and 95.6% in experiment [5] (setting [7]).

`C/C(=N\NC(=O)c1cccc(Br)c1)c1ccccn1`: the GFP response vs DMSO is 108% (inactive) in experiment [1], 97.6% in experiment [1] (setting [6]), 102% in experiment [1] (setting [7]) and 122% (inactive) in experiment [3]. The results for the GFP response relative to DMSO in experiment [2], in experiment [2] (setting [8]) and in experiment [2] (setting [9]) were 163% (active), 149% and 166%, respectively. Further, the GFP response, % of DMSO was 97.3% (inactive) in experiment [4], 108% (inactive) in experiment [5], 101% in experiment [5] (setting [6]) and 101% in experiment [5] (setting [7]).

For `CCn1c(=O)c(C(=O)Nc2nc3ccccc3[nH]2)c(O)c2ccccc21`, the GFP response vs DMSO in experiment [1] is 82.3% (inactive); in experiment [1] (setting [6]), 87.3%; in experiment [1] (setting [7]), 67%; in experiment [3], 159% (inactive). In addition, the GFP response relative to DMSO in experiment [2] was 169% (active); in experiment [2] (setting [8]) it was 109%; in experiment [2] (setting [9]), 185%. Also, the GFP response, % of DMSO is 96.2% (inactive) in experiment [4], 128% (inactive) in experiment [5], 99.1% in experiment [5] (setting [6]) and 109% in experiment [5] (setting [7]).

Turning to `O=C(CC1SC(=Nc2ccccc2F)N(CCN2CCOCC2)C1=O)Nc1ccc(F)cc1F` (stereo unspecified), the GFP response vs DMSO in experiment [1] was 96.8% (inactive); in experiment [1] (setting [6]), 97.4%; in experiment [1] (setting [7]), 96.6%; in experiment [3], 102% (inactive). Further, the GFP response relative to DMSO in experiment [2] was 95.4% (inactive); in experiment [2] (setting [8]), 96%; in experiment [2] (setting [9]), 94%. Moreover, the GFP response, % of DMSO is 97.8% (inactive) in experiment [4], 98.3% (inactive) in experiment [5], 99.1% in experiment [5] (setting [6]) and 98.5% in experiment [5] (setting [7]).

With `COc1ccc(C(=O)Nc2cccc(C)c2)cc1`, the GFP response vs DMSO was 98.2% (inactive) in experiment [1], 99.3% in experiment [1] (setting [6]), 96.9% in experiment [1] (setting [7]) and 108% (inactive) in experiment [3]. The GFP response relative to DMSO was 109% (inactive) in experiment [2], 108% in experiment [2] (setting [8]) and 107% in experiment [2] (setting [9]). For the same compound, the GFP response, % of DMSO in experiment [4] was 101% (inactive); in experiment [5], 111% (inactive); in experiment [5] (setting [6]), 108%; in experiment [5] (setting [7]), 108%.

For the compound `CCOC(=O)CNc1c(-c2ccc(O)cc2)nc2ccc(Cl)cn12`, the GFP response vs DMSO in experiment [1] is 101% (inactive); in experiment [1] (setting [6]), 99.8%; in experiment [1] (setting [7]) it was 101%; in experiment [3], 102% (inactive). Besides, the GFP response relative to DMSO in experiment [2] is 96.5% (inactive); in experiment [2] (setting [8]), 95%; in experiment [2] (setting [9]) it was 97.5%. Besides, the GFP response, % of DMSO in experiment [4] was 95.4% (inactive); in experiment [5], 96.4% (inactive); in experiment [5] (setting [6]), 96.4%; in experiment [5] (setting [7]), 95.6%.
